MrgX1 antag – human MrgX1 receptor antagonism, primary screen | B-score at 10 µM | MRGX1-HEK293 calcium flux, Fluo-4, BAM8-22 antagonism; hits give low values | Q96LB2 | 310,000 compounds, 1.3% hits;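 active = calcium-response B-score plate-corrected more than 3 library SD below zero, starting fluorescence within 5 deviations, no agonist response on first addition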;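 also: peak minus trough fluorescence over baseline after final BAM8-22 challenge near maximal dose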
Target sequence (Q96LB2 whole entry, looked up): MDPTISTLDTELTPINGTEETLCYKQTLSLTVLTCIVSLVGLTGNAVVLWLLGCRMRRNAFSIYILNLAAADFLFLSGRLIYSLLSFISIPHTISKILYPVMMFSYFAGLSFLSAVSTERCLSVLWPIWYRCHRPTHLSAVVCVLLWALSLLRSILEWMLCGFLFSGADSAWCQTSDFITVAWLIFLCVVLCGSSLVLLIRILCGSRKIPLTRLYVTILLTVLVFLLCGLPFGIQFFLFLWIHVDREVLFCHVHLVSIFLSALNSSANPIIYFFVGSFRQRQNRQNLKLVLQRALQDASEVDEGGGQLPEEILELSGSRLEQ
MrgX1 ag – activates human MrgX1 receptor signaling; Q96LB2; MrgX1-HEK293 cells, Fluo-4 calcium fluorescence, agonist mode; hits give high values; B-score at 10 µM; 310,000 compounds, 0.44% hits; AID 588627;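 active = calcium response B-score plate-corrected fluorescence ratio at least 3 library SD, with starting fluorescence B-score inside 5 SD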
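Assay system: stable human MrgX1 HEK293 cell line. Quantity: 15,000 cells per well. Schedule: cells plated overnight, dye loaded 0.5 h 37 °C, 0.5 h room temperature. Detection: Fluo-4 NW calcium-flux fluorescence, kinetic read. Read-out basis: peak-minus-minimum fluorescence over baseline, converted to B scores. Control set: positive and negative control wells on each plate.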
RGS4 pot – potentiators or activators of RGS4. HEK293 M3R/inducible RGS4, carbachol calcium flux Fluo4; hits give low values. B-score at 10 µM. 310,000 compounds, 0.92% hits;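 active = B-score of the integrated calcium signal more than 4 SD below the library mean, with starting fluorescence not abnormally high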;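 also: negative B-score means reduced calcium response which marks RGS4 activation or potentiation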
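Also added: carbachol at ECmax as muscarinic agonist stimulus; Assay system: HEK293 cells with stable M3R and inducible RGS4; Timing: overnight RGS4 induction, 30 min dye load 37 °C, 20 min compound RT; Measured by: Fluo4-AM (2 µM) calcium-flux fluorescence, kinetic read.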
MrgX1 PAM – human MrgX1 positive allosteric modulation, primary screen | Q96LB2 | MrgX1-HEK293, Fluo-4 calcium flux, FDSS; hits give high values | B-score at 10 µM | 310,000 compounds, 0.63% hits;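 active = plate-corrected calcium response at least 3 library SD above typical, normal starting fluorescence, not activating the receptor alone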;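 also: compound read alongside a low EC10 to EC30 dose of BAM8-22 agonist; peak minus trough fluorescence over baseline measured at the second addition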
RGS4 block – inhibitors of human RGS4; 310,000 compounds, 0.45% hits; B-score at 10 µM; HEK293 M3R/RGS4 inducible, Fluo-4 calcium flux; hits give high values; triggered by carbachol at its EC20; AID 463165; P49798;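 active = B-score, a plate-corrected calcium signal, over three deviations above library mean, with baseline fluorescence within five deviations of library mean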;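 also: RGS4 expression induced by doxycycline in cells with stable M3 receptor; B-score is computed from the integrated fluorescence ratio over baseline after carbachol; higher B-score means a larger calcium signal and so more RGS4 inhibition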
Target sequence (P49798 whole entry, looked up): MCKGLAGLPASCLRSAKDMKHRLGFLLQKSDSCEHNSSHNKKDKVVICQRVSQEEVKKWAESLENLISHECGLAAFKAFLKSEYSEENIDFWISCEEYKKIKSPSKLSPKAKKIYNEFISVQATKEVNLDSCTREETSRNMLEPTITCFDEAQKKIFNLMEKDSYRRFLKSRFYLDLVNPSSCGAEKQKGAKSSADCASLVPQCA
KCC2 mod – KCC2 (human) Cl- transport modulation; Q9H2X9; KCC2 cells, thallium flux FluoZin-2 fluorescence; B-score of Tl+ flux slope (higher = more flux/activation; lower = inhibition) at 10 µM; 190,000 compounds, 2.2% hits;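 active = thallium flux slope and its plate-corrected score both differing from the plate sample mean at a set confidence after two filtering rounds, in either direction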;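 also: slope of fluorescence scaled to starting intensity during 10 to 20 s after thallium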
Of the large screens only hits and unclear results are named; the others gave an inactive call. Only some compounds are listed: those with a hit (about 4.7% of all), similar ones and a draw of the others.

Cc1sc(NC(=O)c2ccco2)c(CN2CCC(C)CC2)c1C	none
O=C(CSc1ccc2nnc(CCNC(=O)c3ccc(F)cc3)n2n1)NCC1CCCO1 (centres undefined)	none (no result: KCC2 mod)
CCCCCCCCNC(=O)/C(C#N)=C/c1ccccc1[N+](=O)[O-]	RGS4 pot -7.9
COC(=O)COc1ccc(C(=O)Cn2c(NCCCO)nc3ccccc32)cc1	none (no result: KCC2 mod)
Cc1c(C(=O)NCCCN2CCOCC2)sc2nc(-c3ccccc3)cn12	MrgX1 antag -7.3
Cc1sc2nc(CSc3cccc(C(F)(F)F)c3)[nH]c(=O)c2c1C	MrgX1 antag -5.11
CCC(C(=O)NC1CCCCCC1)n1nc(C)c2c(C)n(-c3ccccc3)nc2c1=O (centres undefined)	none (no result: KCC2 mod)
COc1ccc(/C=N/NC(=O)CN(Cc2ccccc2)S(=O)(=O)c2ccc3c(c2)OCCO3)cc1	MrgX1 antag -6.19
CC(/C=N/NC(=O)Cn1cnc2ccccc21)=C\c1ccccc1	none
O=C(C1CC1)N1N=C(c2ccccc2)CC1(O)C(F)(F)C(F)(F)F (centres undefined)	none (no result: KCC2 mod)
Cc1ccc(S(=O)(=O)NNC(=O)NC23CC4CC(CC(C4)C2)C3)cc1	MrgX1 ag 28
CC(C)N1C(=O)CCC1C(=O)N1CCC(Cc2ccccc2)CC1 (centres undefined)	MrgX1 antag -5.9
CN(Cc1ccccc1)C(=O)CCC(=O)N(C)Cc1ccccc1	none
CCCCNC(=S)NC(=O)c1ccccc1Br	KCC2 mod 34.7
O=[N+]([O-])c1ccc(N2CCCCC2)s1	none
O=C(c1nn(Cc2ccccc2)c(=O)c2ccccc12)N1CCc2ccccc2C1	RGS4 pot -8.54 (no result: KCC2 mod)
COc1ccc(S(=O)(=O)N2CCC(C(=O)NCCC(=O)Nc3cccc(Cl)c3)CC2)cc1	none (no result: KCC2 mod)
CCCCC1=CC2=CC(=O)C(C)(OC(=O)CC)C(=O)C2=CN1CCc1ccccn1 (centres undefined)	none
Cc1ccc(S(=O)(=O)NC2c3cccc4cccc(c34)C2Sc2n[nH]c(N)n2)cc1 (centres undefined)	none
Cn1c(=O)c(NCCO)c2c3c(cccc31)C(=O)c1ccccc1-2	RGS4 pot -11.6
NS(=O)(=O)c1cc(C(=O)NC2CCSc3ccccc32)ccc1Cl (centres undefined)	MrgX1 ag 61.6 (no result: KCC2 mod)
O=c1cc(C(F)(F)F)nc(SCc2cccc3ccccc23)[nH]1	MrgX1 antag -5.13 (no result: KCC2 mod)
Cc1ccc(O)c(NC(=O)CCCC(=O)O)c1	none
COc1ccc(NS(=O)(=O)c2cccc(C(=O)N3CCCC3)c2)cc1	none (no result: KCC2 mod)
Cc1ccc(-n2c(SCC(N)=O)nnc2-c2ccccn2)cc1	none
COCc1ccc(C(=O)N(C)CC2CCCN(CCc3ccc(OC)cc3)C2)o1 (centres undefined)	RGS4 pot -7.51 (no result: KCC2 mod)
C/C(=C\c1ccccc1)C(=O)N1CCN(c2cccc(C(F)(F)F)c2)CC1	MrgX1 antag -4.95
C=CCn1c(SCC(=O)Nc2sccc2C(N)=O)nc2ccccc2c1=O	none
COc1ccc(S(=O)(=O)N2CCc3ccccc32)cc1C(=O)OCC(=O)c1c(N)n(C)c(=O)n(C)c1=O	RGS4 pot -9.6
Cc1ccc(/C=C/C2=NN(Cc3ccccc3)C(=O)CC2)cc1	none (no result: KCC2 mod)
O=C(Cc1cccs1)Nc1nnc(SCc2ccc(C(F)(F)F)cc2)s1	MrgX1 antag -9.1
Cc1cccc(C)c1NC(=O)c1sccc1SCc1cccc(C(F)(F)F)c1	MrgX1 antag -5
COc1ccc(C(=O)Nc2ccc(S(=O)(=O)Nc3nccc(C)n3)cc2)cc1[N+](=O)[O-]	none (no result: KCC2 mod)
Cc1ccccc1C(=O)NC(=S)Nc1ccccc1C(=O)O	none
O=C(Nc1ccc([N+](=O)[O-])cc1)Nc1ccc(Cl)cc1F	MrgX1 antag -4.9
CC1(C)Cc2cccc(OCC(=O)OCC(=O)NCc3ccccc3)c2O1	none (no result: KCC2 mod)
OCCCCNCc1ccc(OCc2ccc(Cl)cc2)cc1	RGS4 pot -7.27
COc1ccc(Nc2oc(COc3ccccc3F)nc2C#N)cc1	none (no result: KCC2 mod)
COCc1ccc(CN2CCC(C(=O)Nc3cccc(-c4cccc(Cl)c4)c3)CC2)o1	RGS4 pot -8.1 (no result: KCC2 mod)
CC(=O)Oc1c(S(=O)(=O)c2ccc(C)cc2)c(C)nn1C(C)(C)C	none
COCCN1C(=O)c2oc3ccccc3c(=O)c2C1c1ccc(C(=O)OC)cc1 (centres undefined)	none
COC(=O)C1=C(C)NC(=O)/C1=C\c1cc(C)n(-c2ccccc2F)c1C	MrgX1 antag -5.5
C=CCOC(=O)C1=C(C)NC(=O)NC1c1ccc(OC(=O)c2ccco2)c(OC)c1 (centres undefined)	KCC2 mod -3.3
O=C(NC(=S)Nc1ccc(N2CCOCC2)c(Cl)c1)c1cncc(Br)c1	KCC2 mod 11.1
CC(C)/C=C/CN1CCCC(N2CCN(c3cccc(Cl)c3)CC2)C1 (centres undefined)	none (no result: KCC2 mod)
CCn1c(=S)[nH]c2sc3c(c2c1=O)CCCC3	none (no result: KCC2 mod)
Cc1ccnc(SC2CC(=O)N(c3ccc(F)cc3)C2=O)n1 (centres undefined)	none (no result: KCC2 mod)
CCn1c2ccccc2c2cc(/C=N/n3cn[nH]c3=S)ccc21	KCC2 mod 23
COc1ccc2nc(/N=C/c3c(C)[nH]n(-c4ccc(C)cc4C)c3=O)sc2c1	KCC2 mod 62
COc1ccc(OC)c(/C=C2\SC(=S)N(C(C(=O)O)c3ccccc3)C2=O)c1 (centres undefined)	MrgX1 ag 53 (no result: KCC2 mod)
O=c1[nH]c(Cc2ccccc2)nc2c1oc1ccccc12	none (no result: KCC2 mod)
O=C(c1ccc(S(=O)(=O)N2CCCCC2)cc1)N1CCN(c2ccccc2)CC1	none
COc1ccc(/C=N/Nc2nc(N3CCCC3)nc(N3CCCC3)n2)c(OC)c1OC	none
CCN1/C(=C/c2ccc3cc(C)ccc3[n+]2CC)Sc2cc(C)ccc21	none (no result: MrgX1 antag, MrgX1 ag, RGS4 pot, MrgX1 PAM, RGS4 block)
C=CCn1c(-c2c(C)nc3cc(C)ccn23)n[nH]c1=S	MrgX1 antag -5.89
Cc1cccc(NC2=C(NCCO)C(=O)c3ccccc3C2=O)c1	MrgX1 antag -5.5
CN(Cc1cccc(Cl)c1)C(=O)C1CCC(=O)N(C2CC2)C1 (centres undefined)	none (no result: KCC2 mod)
COc1ccc2nc(/C=N/NC(=O)CCCCCNC(=O)OC(C)(C)C)ccc2c1	none
CCCCn1c2ccc(C)cc2c2nnc(SCCN3CCCCC3)nc21	RGS4 pot -12 (no result: KCC2 mod)
O=C1CCCCN1CCC(=O)N1CCCC(N2CCN(c3ccccc3)CC2)C1 (centres undefined)	none (no result: KCC2 mod)
Cc1cc(C(C)(C)C)c(O)c(C(C)(C)C)c1	none
COCCCn1c(=O)c2sccc2n2c(CCCC(=O)NCc3ccc(F)cc3)nnc12	none (no result: KCC2 mod)

Source: PubChem
